Screening results from PubChem BioAssay.
This is a sample that favours compounds with a hit; in the whole collection about 0.41% have one here.
ABCG2 inh: blocks JC-1 efflux by human ABCG2 transporter; actives 0.1% (n = 190,000); Q9UNQ0; inhibition, % at 6.6 µM; IgMXP3 cells, flow cytometry;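 active means inhibition above 80%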;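 further: 0% = DMSO and 100% = nicardipine control wells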
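Test system: IgMXP3 cells (ABCG2) mixed with DDAO far-red-labelled CCRF-Adr cells (ABCB1). Reagent: JC-1 transporter substrate. Compound dosing: single test compound dose, 6.6 µM final. Times: 10 min compound exposure, 25 °C. Detection: flow cytometry of retained JC-1 fluorescence. Read-out basis: efflux inhibition in percent versus controls. Controls: nicardipine and DMSO wells.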
TNAP inh hiacc: blocks human TNAP under high phosphate acceptor concentration. purified TNAP, CDP-star luminescence, 1 M DEA. inhibition, % at 20 µM. actives 0.03% (n = 200,000);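 active means over 50% inhibition of tissue-nonspecific alkaline phosphatase at 20 µM in the single-dose screen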;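 further: plate controls were DMSO wells for no effect and EDTA-quenched wells as full inhibition for full effect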
Target sequence (P05186 whole entry, looked up): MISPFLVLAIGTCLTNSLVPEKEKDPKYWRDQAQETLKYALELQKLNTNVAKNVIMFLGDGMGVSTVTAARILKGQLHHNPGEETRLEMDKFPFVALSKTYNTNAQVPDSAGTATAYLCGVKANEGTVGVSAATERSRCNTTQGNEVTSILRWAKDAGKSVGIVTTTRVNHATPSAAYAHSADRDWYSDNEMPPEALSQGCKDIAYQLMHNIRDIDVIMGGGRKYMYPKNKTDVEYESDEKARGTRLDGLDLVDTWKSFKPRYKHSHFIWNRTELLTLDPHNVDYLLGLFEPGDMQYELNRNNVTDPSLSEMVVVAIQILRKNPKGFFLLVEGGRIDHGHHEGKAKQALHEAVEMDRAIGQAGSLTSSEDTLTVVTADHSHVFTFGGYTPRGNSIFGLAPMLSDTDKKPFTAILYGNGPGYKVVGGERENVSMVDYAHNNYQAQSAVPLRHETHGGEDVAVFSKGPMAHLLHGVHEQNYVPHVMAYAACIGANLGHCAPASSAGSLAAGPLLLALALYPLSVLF
ABCB1 inh: inhibitors of human ABCB1 transporter, ABCG2 counter-screen | actives 0.067% (n = 190,000) | AID 1326 | P08183 | CCRF-Adr cells, JC-1 efflux, flow cytometry | inhibition, % at 6.6 µM; in the data active means inhibition above about 40%;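 further: 0% = vehicle and 100% = reference inhibitor; higher value means more JC-1 retained so stronger ABCB1 efflux block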
TNAP act hiacc: increases human TNAP activity under high phosphate acceptor concentration | activation factor at 20 µM | 200,000 tested, under 10 active | purified TNAP, CDP-star luminescence, 1 M DEA, 30 min; stronger effect = higher value; 0 = EDTA background, 1 = DMSO-only activity;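 active means activation factor at least 2 at 20 µM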
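Dosing: 20 µM single point. System: human TNAP. Amount: TNAP 1/800 final. Incubation: 30 min, room temperature. Read-out: TNAP activation factor scaled between EDTA and DMSO control wells. Signal: luminescence from CDP-star hydrolysis. Medium: 1 M DEA, pH 9.8, Mg2+, Zn2+. Control set: EDTA negative control, DMSO positive control.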
TNAP inh noacc: inhibitors of human TNAP without phosphate acceptor. P05186. purified TNAP, CDP-star luminescence, 30 min. inhibition, % at 20 µM. actives 0.26% (n = 200,000). AID 1012;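 active means tissue-nonspecific alkaline phosphatase inhibition above about 50% at 20 µM in the single-dose screen, limit read from the data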;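 further: 0% = DMSO negative control and 100% = EDTA positive control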
Active calls of the source: *.

SMILES	ABCG2 inh	TNAP inh hiacc	ABCB1 inh	TNAP act hiacc	TNAP inh noacc
Cc1cc(/C=C2\NC(=S)N(C)C2=O)ccc1N1CCCC1	25	18	21	0.8	21
CCOCC(=O)Nc1ccccc1C(=O)N1CCOCC1	4	-6	0	1.1	-10
O=C1C2C3C=CC(C3)C2C(=O)N1c1n[nH]c(-c2ccccc2)n1 (stereo not given)	0	-2	0	1	96*
Cc1c(Cl)cccc1NC(=S)N1CCN(Cc2ccc3c(c2)OCO3)CC1	0	0	0	1	-14
CCOc1cc(CNc2nn[nH]n2)ccc1OCC(=O)NC(C)(C)C	6	-1	0	1	-6
O=C(CCC(=O)Nc1cccc(Cl)c1)N/N=C/c1cc([N+](=O)[O-])ccc1O	-1	10	0	0.9	80*
O=C(/C(=N/N=C/c1ccc(O)c(O)c1)c1ccccc1)c1ccccc1	-9	26	-2	0.7	51*
Cc1ccc(OCCCC(=O)NCc2ccco2)c(C)c1	9	-6	0	1.1	-5
COC(=O)c1cc(-c2ccc(Cl)cc2Cl)n[nH]1	19	2	1	1	81*
COC(=O)CCc1c(C)c(C(=O)c2ccc(F)cc2)c2ccccn12	3	-2	0	1	-14
CC(=O)Nc1ccc(SCC(=O)Nc2ccc(Cl)cn2)cc1	8	0	1	1	-2
COc1cccc(-c2nc(N3CCC(C)CC3)c3ccccc3n2)c1O	44	-2	4	1	-3
COc1ccc(C(=O)Nc2n[nH]c(-c3ccncc3)n2)cc1	0	2	-7	1	92*
C/C(=N/NC(=O)CNC(=O)c1ccccn1)c1cccc([N+](=O)[O-])c1	4	-4	0	1	-12
CCOC(=O)c1sc2cc([N+](=O)[O-])cc(SCC(=O)OC)c2c1N	40	6	3	0.9	5
Cc1ccc(-c2cc(C(=O)N/N=C/c3c[nH]c4ccccc34)[nH]n2)cc1	-13	10	-1	0.9	71*
NNC(=O)c1cc(O)c(O)c(O)c1	-1	15	0	0.8	58*
COc1cccc(N2C(=O)C3ON(c4ccccc4)C(c4cccs4)C3C2=O)c1 (stereo not given)	1	-2	0	1	-12
Cc1ccc(S(=O)(=O)N2CCCCC2)cc1NC(=O)COc1ccccc1F	2	-4	0	1	-8
COc1ccc2[nH]cc(C(=O)CNc3nc(C)cs3)c2c1	2	-8	0	1.1	56*
Cn1c(=O)c(NC2CCCCC2)c2c3c(cccc31)C(=O)c1ccccc1-2	66	13	48*	0.9	17
CC(=O)Nc1n[nH]c(-c2ccc(C)cc2)c1C	2	-6	0	1.1	85*
O=C(Nc1ccc2c(c1)oc1ccc(S(=O)(=O)N3CCCC3)cc12)C1CC1	110*	-2	-1	1	-11
COc1ccc(S(=O)(=O)Nc2ccc(O)c(Sc3ncn[nH]3)c2)cc1	-1	5	0	0.9	79*
Cc1ccc(-c2cc(C(=O)N/N=C/c3ccco3)n[nH]2)s1	8	13	0	0.9	68*
SMILES	ABCG2 inh	TNAP inh hiacc	ABCB1 inh	TNAP act hiacc	TNAP inh noacc
CCCCOc1ccc(-c2nc(SCC(N)=O)n[nH]2)cc1	1	-3	0	1	16
O=C(O)CC1SC(=Nc2ccc(O)cc2)NC1=O (stereo not given)	1	-6	0	1.1	54*
O=C1C2CC=CCC2C(=O)N1c1n[nH]c(CCc2ccccc2)n1 (stereo not given)	2	2	0	1	79*
OCC1(CCc2ccccc2)CCN(Cc2cc(F)ccc2-n2cccn2)CC1	1	-5	1	1.1	-3
CN(C)c1ccc(/C=C/C=C2/SC(=S)N(c3ccccc3)C2=O)cc1	6	54*	1	0.5	55*
CCn1c(CSc2nc3ccccc3s2)nnc1SCC(=O)c1ccc(O)c(O)c1	1	11	0	0.9	80*
Cc1nn(C)c(C)c1/C=N/NC(=O)CCn1nc(C)c([N+](=O)[O-])c1C	12	-2	0	1	-6
O=C1C2CC=CCC2C(=O)N1c1n[nH]c(-c2ccccc2)n1 (stereo not given)	3	2	1	1	97*
